Test results from paper PMC5901648 (Cancer, 2017).
Structures can show the parent of a compound that is named as a salt. Where two headings read alike, the source gives them in different places.

Assays:
[1] = cited from earlier work
[2] = in vivo studies; cited from earlier work
[3] = test system: patients with advanced hematological malignancies; assay: Efficacy; format: in vivo, human
[4] = test system: patients with advanced solid tumors; details: cited from earlier work; for stable disease (SD) as best response, patients: advanced solid tumors
[5] = test system: histone H3 acetylation (AcH3) in peripheral blood mononuclear cells; assay: Pharmacodynamics: AcH3 levels in PBMCs; format: in vivo, human; details: ten subjects; maximal at 3 h post-dose; no dose-dependent increase
[6] = Plasma pharmacokinetics of pracinostat; format: in vivo, human; details: for half-life / Tmax / AUC(0-inf) / Cmax: human, plasma; for AUC(0-inf): AUC0-inf
How it was run: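 The test compound was given orally at 10–120 mg to patients with hematologic malignancies. AUC0-inf was noncompartmental, t1/2 came from the terminal log-linear phase (≥3 last points), and Cmax/Tmax were read from the curves.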

[7] = test system: patients with advanced hematological malignancies; assay: Phase 1 dose escalation, safety and toxicity, Arm 1; details: human, in vivo
[8] = test system: HDAC; details: pan-HDACI; cited from earlier work
[9] = po, 40 mg, Day 15, 40 mg oral, n=5, mean±SD
[10] = po, 40 mg, Day 1, 40 mg oral, n=6, mean±SD
[11] = po, 60 mg, Day 1, 60 mg oral, n=3, mean±SD
[12] = po, 60 mg, Day 15, 60 mg oral, n=3, mean±SD
[13] = po, 80 mg, Day 1, 80 mg oral, n=3, mean±SD
[14] = po, 80 mg, Day 15, 80 mg oral, n=3, mean±SD
[15] = po, 100 mg, Day 1, 100 mg oral, n=3, mean±SD
[16] = po, 100 mg, Day 15, 100 mg oral, n=3, mean±SD
[17] = po, 120 mg, Day 1, 120 mg oral, n=6, mean±SD
[18] = po, 120 mg, Day 15, 120 mg oral, n=2, mean

## O=C(CCCCCCC(=O)Nc1ccccc1)NO [vorinostat]
[1]
  half-life: 1 to 2 h

## CCCCc1nc2cc(/C=C/C(=O)NO)ccc2n1CCN(CC)CC [Pracinostat, 3-[2-butyl-1-(2-diethylaminoethyl)-1H-benzoimidazol-5-yl]-N-hydroxyacrylami-hydrochloride]
[2]
  increased half-life (t1/2) compared to vorinostat: 3.3 fold
  increased oral bioavailability compared to vorinostat: 4.1 fold
[3]; 80 mg dose level, 11 cycles
  PFS of responding AML patient: 362 days
[3]; 120 mg dose level, 8 cycles
  PFS of responding AML patient: 197 days
[3]; 32 evaluable patients
  progressive disease: 31%
  responders (CR or CCyR): 6%
[3]; 95% CI: 114.0- NA
  Median OS: 362 days
[3]; Thirteen patients of 44
  patients who died: 30%
[4]; ref 12
  stable disease (SD) as best response, patients: 32%
[4]; ref 13
  stable disease (SD) as best response, patients: 21%
[4]; continuous 5-day dosing every 2 weeks
  dose of early emergence of grade 3 TRAEs and DLTs: 20 mg
[5]
  AcH3 levels in PBMCs: increased across all dose levels
[6]; 100-mg dose level
  accumulation between Day 1 and Day 15 following repeated dosing: moderate accumulation
[6]; all dose levels
  plasma concentrations relative to IC50 for HDAC 1, 2, and 3: above the 50% inhibitory concentration (IC50)
[6]; oral, 120 mg, prolonged t1/2 reaching, discussion summary
  half-life: ≤ 14 h
[6]; oral, range over dose levels, 40-120 mg, Days 1 and 15
  Tmax: 0.8 to 1.3 h
[6]; oral, mean t1/2, range over dose levels, 40-120 mg, Days 1 and 15
  half-life: 7 to 14.1 h
[6]; [9]
  AUC(0-inf): 477 ± 191 ng·h/mL
  Cmax: 64 ± 19 ng/mL
  Tmax: 1.3 ± 0.7 h
[6]; [10]
  Cmax: 84 ± 34 ng/mL
  Tmax: 1.1 ± 0.7 h
[6]; po, 40 mg, t1/2, Day 1, 40 mg oral, n=6, mean±SD
  half-life: 9.4 ± 3.5 h
[6]; po, 40 mg, t1/2, Day 15, 40 mg oral, n=5, mean±SD
  half-life: 10.7 ± 2.3 h
[6]; [11]
  AUC(0-inf): 948 ± 1140 ng·h/mL
  Cmax: 133 ± 117 ng/mL
  Tmax: 1 ± 0.5 h
[6]; [12]
  AUC(0-inf): 766 ± 746 ng·h/mL
  Cmax: 118 ± 135 ng/mL
  Tmax: 0.8 ± 0.3 h
[6]; po, 60 mg, t1/2, Day 1, 60 mg oral, n=3, mean±SD
  half-life: 12.1 ± 2.3 h
[6]; po, 60 mg, t1/2, Day 15, 60 mg oral, n=3, mean±SD
  half-life: 11.8 ± 3.4 h
[6]; [13]
  AUC(0-inf): 1050 ± 803 ng·h/mL
  Cmax: 189 ± 182 ng/mL
  Tmax: 1.3 ± 0.8 h
[6]; [14]
  AUC(0-inf): 977 ± 459 ng·h/mL
  Cmax: 164 ± 122 ng/mL
  Tmax: 1.2 ± 0.3 h
[6]; po, 80 mg, t1/2, Day 1, 80 mg oral, n=3, mean±SD
  half-life: 7 ± 1.1 h
[6]; po, 80 mg, t1/2, Day 15, 80 mg oral, n=3, mean±SD
  half-life: 9.3 ± 4.1 h
[6]; [15]
  AUC(0-inf): 1170 ± 347 ng·h/mL
  Cmax: 187 ± 99 ng/mL
  Tmax: 1.2 ± 0.3 h
[6]; [16]
  AUC(0-inf): 1980 ± 682 ng·h/mL
  Cmax: 314 ± 143 ng/mL
  Tmax: 1 ± 0.5 h
[6]; po, 100 mg, t1/2, Day 1, 100 mg oral, n=3, mean±SD
  half-life: 8.4 ± 1.1 h
[6]; po, 100 mg, t1/2, Day 15, 100 mg oral, n=3, mean±SD
  half-life: 13.7 ± 5.6 h
[6]; [17]
  AUC(0-inf): 1360 ± 725 ng·h/mL
  Cmax: 202 ± 83 ng/mL
  Tmax: 1.2 ± 0.4 h
[6]; [18]
  AUC(0-inf): 757 ng·h/mL
  Cmax: 96 ng/mL
  Tmax: 1 h
[6]; po, 120 mg, t1/2, Day 1, 120 mg oral, n=6, mean±SD
  half-life: 10.8 ± 3 h
[6]; po, 120 mg, t1/2, Day 15, 120 mg oral, n=2, mean
  half-life: 14.1 h
[6]; in vivo
  effect of AZA administration on PK parameters for pracinostat: not affected
[7]
  AEs leading to a dose-interruption, patients: 34%
  AEs leading to a dose-reduction, patients: 27%
  Anemia, treatment-related adverse event, All Grades: 5%
  Anemia, treatment-related adverse event, Grade ≥ 3: 5%
  Anorexia, treatment-related adverse event, All Grades: 23%
  Anorexia, treatment-related adverse event, Grade ≥ 3: 2%
  Constipation, treatment-related adverse event, All Grades: 5%
  Constipation, treatment-related adverse event, Grade ≥ 3: 0%
  Diarrhea, treatment-related adverse event, All Grades: 16%
  Diarrhea, treatment-related adverse event, Grade ≥ 3: 2%
  Elevated ALT, treatment-related adverse event, All Grades: 0%
  Elevated ALT, treatment-related adverse event, Grade ≥ 3: 0%
  Fatigue, treatment-related adverse event, All Grades: 41%
  Fatigue, treatment-related adverse event, Grade ≥ 3: 11%
  Infections, treatment-related adverse event, All Grades: 9%
  Infections, treatment-related adverse event, Grade ≥ 3: 9%
  Nausea, treatment-related adverse event, All Grades: 30%
  Nausea, treatment-related adverse event, Grade ≥ 3: 0%
  Neutropenia, treatment-related adverse event, All Grades: 2%
  Neutropenia, treatment-related adverse event, Grade ≥ 3: 2%
  QTc prolongation, treatment-related adverse event, All Grades: 7%
  QTc prolongation, treatment-related adverse event, Grade ≥ 3: 5%
  Thrombocytopenia, treatment-related adverse event, All Grades: 14%
  Thrombocytopenia, treatment-related adverse event, Grade ≥ 3: 11%
  Vomiting, treatment-related adverse event, All Grades: 14%
  Vomiting, treatment-related adverse event, Grade ≥ 3: 0%
  discontinuation of pracinostat due to an AE, patients: 25%
  patients who experienced a grade ≥ 3 TRAE: 20%
  patients who experienced at least 1 TRAE: 77%
  pracinostat doses at which grade ≥ 3 thrombocytopenia was experienced: ≥ 80 mg
[7]; 28 days
  DLTs, patients: 13%
  doses at which DLTs occurred: ≥ 40 mg
[7]; po, 28 days
  recommended phase II dose (RP2D): 60 mg
[8]
  potency relative to vorinostat: about twice
